Results from different studies.
Compare with care: the assays were run in different laboratories. In brackets after ≈: the same amount, converted by molar mass.

O=c1oc2c(O)c(O)cc3c(=O)oc4c(O)c(O)cc1c4c23 — inhibition zone (Streptococcus gordonii; microbial growth, disc diffusion; 500 µg/disc): 16 mm
CN(C)[C@@H]1C(O)=C(C(N)=O)C(=O)[C@@]2(O)C(O)=C3C(=O)c4c(O)cccc4[C@@](C)(O)[C@H]3C[C@@H]12 — MIC (Acinetobacter baumannii; microbial growth, broth dilution; ATCC19606): 4 µg/mL (≈ 9 µM)
Cc1n[nH]c2ccc3nc(-c4ccc(C(=O)NCCN(C)C)cc4F)c4c(c3c12)CCCC4 — GI50 (G-361; cell growth or viability; 72 h): 1.58 µM
O=C1Nc2ccccc2C1=Nc1ccccc1Br — IC50 (B16; cell growth or viability, MTT; 48 h): > 100 µM
CCCCCCC#Cc1cncc(-c2nnc(SCc3cc([N+](=O)[O-])cc([N+](=O)[O-])c3)n2CCCN)c1 — MIC (Acinetobacter baumannii; microbial growth, broth dilution; ATCC17978): 32 µg/mL (≈ 61.1 µM)
O=C1C(=Nc2ccc(Cl)cc2)c2ccccc2N1Cc1cccc(Cl)c1 — IC50 (B16; cell growth or viability, MTT; 48 h): 1.56 µM
CO/N=C(\C(=O)N[C@@H]1C(=O)N2C(C(=O)O)=CCS[C@H]12)c1csc(N)n1 — MIC (Acinetobacter baumannii; microbial growth, broth dilution; ATCCBAA1605): > 64 µg/mL
O=C1OC[C@H]2OC(O)[C@H](O)[C@@H](O)[C@@H]2OC(=O)c2cc(O)c(O)c(O)c2-c2c(O)c(O)c3oc(=O)c4c(c(O)c(O)c5oc(=O)c2c3c54)-c2c1cc(O)c(O)c2O (mixture of isomers) — MBC (Streptococcus gordonii; microbial killing, broth dilution): 400 µg/mL
CC[C@H]1OC(=O)[C@H](C)[C@@H](O[C@H]2C[C@@](C)(OC)[C@@H](O)[C@H](C)O2)[C@H](C)[C@@H](O[C@@H]2O[C@H](C)C[C@H](N(C)C)[C@H]2O)[C@](C)(O)C[C@@H](C)CN(C)[C@H](C)[C@@H](O)[C@]1(C)O — MIC (Acinetobacter baumannii; microbial growth, broth dilution; ATCC19606): 1 µg/mL (≈ 1.34 µM)
CN(C)CCNC(=O)c1ccc(-c2nc3ccc4[nH]ncc4c3c3c2CCCC3)c(F)c1 — GI50 (G-361; cell growth or viability; 72 h): 3.27 µM
CNC(C)C1CCC(N)C(OC2C(N)CC(N)C(OC3OCC(C)(O)C(NC)C3O)C2O)O1 (stereo not shown) — MBC (Acinetobacter baumannii; microbial killing, broth dilution; ATCC19606; 24 h): 32 mM
O=C1Nc2ccccc2C1=Nc1ccc(Cl)cc1 — IC50 (B16; cell growth or viability, MTT; 48 h): 32.6 µM
C[C@H]1[C@H](NC(=O)/C(=N\OC(C)(C)C(=O)O)c2csc(N)n2)C(=O)N1S(=O)(=O)O — MIC (Acinetobacter baumannii; microbial growth, broth dilution; ATCC19606): 16 µg/mL (≈ 36.7 µM)
O=C(O[C@@H]1O[C@@H]2COC(=O)c3cc(O)c(O)c(O)c3-c3c(cc(O)c(O)c3O)C(=O)O[C@H]([C@H]1O)[C@@H]2O)c1cc(O)c(O)c(O)c1 — inhibition zone (Streptococcus gordonii; microbial growth, disc diffusion; 500 µg/disc): 14 mm
CCc1ccc(N=C2C(=O)N(Cc3ccccc3)c3ccccc32)cc1 — IC50 (B16; cell growth or viability, MTT; 48 h): 0.5 µM
C[C@@H]1O[C@@H](OC[C@H]2O[C@@H](Oc3c(-c4ccc(O)c(O)c4)oc4cc(O)cc(O)c4c3=O)[C@H](O)[C@@H](O)[C@@H]2O)[C@H](O)[C@H](O)[C@H]1O — inhibition zone (Streptococcus gordonii; microbial growth, disc diffusion; 500 µg/disc): 13 mm
CC1(C)S[C@@H]2[C@H](NC(=O)[C@H](N)c3ccc(O)cc3)C(=O)N2[C@H]1C(=O)O — MIC (Acinetobacter baumannii; microbial growth, broth dilution; ATCC19606): > 64 µg/mL
CCC(C(=O)N1C(=O)C(=Nc2ccc(Cl)cc2Br)c2ccccc21)c1ccccc1 (stereo not shown) — IC50 (B16; cell growth or viability, MTT; 48 h): 27.1 µM
CC(C)(C)c1cc(NC(=O)Nc2ccc(-c3cn4c(n3)sc3cc(OCCN5CCOCC5)ccc34)cc2)no1 — GI50 (G-361; cell growth or viability; 72 h): > 10 µM
C[C@@H](O)[C@H]1C(=O)N2C(C(=O)O)=C(SCCN=CN)C[C@H]12 — MIC (Acinetobacter baumannii; microbial growth, broth dilution; ATCC19606): 1 µg/mL (≈ 3.34 µM)
CC(C)c1cccc(C(C)C)c1N=C1C(=O)N(Cc2ccccc2)c2ccccc21 — IC50 (B16; cell growth or viability, MTT; 48 h): 6.77 µM
Oc1cc(O)c2c(c1)O[C@H](c1cc(O)c(O)c(O)c1)[C@@H](O)C2 — inhibition zone (Streptococcus gordonii; microbial growth, disc diffusion; 500 µg/disc): 11.6 mm
O=C1C(=Nc2cccc(Cl)c2)c2ccccc2N1Cc1ccc([N+](=O)[O-])cc1 — IC50 (B16; cell growth or viability, MTT; 48 h): 0.55 µM
O=C1O[C@H]2[C@@H]3OC(=O)c4cc(O)c(O)c(O)c4-c4c(O)c(O)c5oc(=O)c6c(c(O)c(O)c7oc(=O)c4c5c76)-c4c(cc(O)c(O)c4O)C(=O)OC[C@H]3OC(O)[C@@H]2OC(=O)c2cc(O)c(O)c(O)c2-c2c1cc(O)c(O)c2O (mixture of isomers) — MBC (Streptococcus gordonii; microbial killing, broth dilution): 400 µg/mL
O=c1cc(OCc2cc(-c3ccccc3)no2)c2ccccc2o1 — IC50 (Z-138; cell growth or viability, MTS; 72 h): > 100 µM
